From ChEMBL document CHEMBL4334452, “Monosaccharide Analogues of Anticancer Peptide R-Lycosin-I: Role of Monosaccharide Conjugation in Complexation and the Potential of Lung Cancer Targeting and Therapy” (J Med Chem, 2019)
Calls of active or inactive are those of the source. The rule behind the calls is not given here. *1 amine or outer side, *2 acyl side, *3 side chain or, on linkers, in order; H or OH if unused. Where a SMILES comes first, the peptide text is derived from it. The star is where a group is joined. X4 = CC(=O)N[C@H]1[C@H](OCCCN*)O[C@H](CO)[C@@H](O)[C@@H]1O; X3 = OC[C@H]1O[C@H](OCCCN*)[C@@H](O)[C@@H](O)[C@@H]1O; X1 = OC[C@H]1O[C@@H](OCCCN*)[C@H](O)[C@@H](O)[C@H]1O; X2 = O[C@@H]1[C@@H](O)[C@H](OCCCN*)OC[C@@H]1O; Glutaryl = O=C(CCCC(=O)[*:2])[*:1]

Columns and labels:
HEK-293T [1] = assay: Cytotoxicity against HEK293T cells assessed as reduction in cell viability measured after 24 hrs by CCK8 assay; format: cell-based, Homo sapiens; conditions: for Activity: human, hek-293t
In short: (§1)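 Cells (A549, H460, H1437, PC-3, HGC-27, MDA-MB-231, HEK-293T, L-02) seeded at about 2×10^3/well and grown overnight. Treated 24 h with a peptide concentration series in serum-free medium. Viability by CCK-8; IC50 taken as 50% inhibition versus untreated cells. Average of three experiments, each in triplicate.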

[2] = target: T1, Solute carrier family 2, facilitated glucose transporter member 1 (Homo sapiens) (UniProt P11166); assay: Binding affinity to GLUT1 in human A549 cells assessed as cytotoxicity by measuring reduction in cell viability measured after 24 hrs by CCK8 assay; format: cell-based; in short: as §1
T1 sequence (whole entry): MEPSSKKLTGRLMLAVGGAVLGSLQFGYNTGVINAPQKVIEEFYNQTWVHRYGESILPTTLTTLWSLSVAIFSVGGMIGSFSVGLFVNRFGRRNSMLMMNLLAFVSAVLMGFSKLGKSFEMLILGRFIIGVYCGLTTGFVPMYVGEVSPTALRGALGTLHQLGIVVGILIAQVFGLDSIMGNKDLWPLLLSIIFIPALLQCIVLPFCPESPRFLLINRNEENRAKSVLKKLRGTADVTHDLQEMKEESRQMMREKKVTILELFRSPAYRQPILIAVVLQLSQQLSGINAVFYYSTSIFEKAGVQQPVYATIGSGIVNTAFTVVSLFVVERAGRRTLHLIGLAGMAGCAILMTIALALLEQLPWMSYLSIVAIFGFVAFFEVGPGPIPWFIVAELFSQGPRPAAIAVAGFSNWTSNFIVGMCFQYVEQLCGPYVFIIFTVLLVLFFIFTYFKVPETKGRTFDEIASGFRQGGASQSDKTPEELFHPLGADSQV

[3] = target: T1, Solute carrier family 2, facilitated glucose transporter member 1 (Homo sapiens); assay: Binding affinity to GLUT1 in human A549 cells assessed as cytotoxicity by measuring reduction in cell viability at 15 uM by trypan blue staining-based assay
In short: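 A549 cells stained with trypan blue after peptide treatment at 15 µM. Dead cells appear blue and live cells unstained; live cells were counted.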

[4] = target: T1, Solute carrier family 2, facilitated glucose transporter member 1 (Homo sapiens); assay: Binding affinity to GLUT1 in human A549 cells assessed as cytotoxicity by measuring reduction in cell viability at 12.5 uM measured after 2 hrs in presence of GLUT1 inhibitor STF-31 by CCK8 assay; format: cell-based
In short: (§2)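 A549 cells at 2×10^3/well, grown overnight, then preincubated 4 h in F12K/10% FBS with or without STF-31 (1 µM final). […] Incubated a further 2 h at 37 °C; viability by CCK-8.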

[5] = target: T1, Solute carrier family 2, facilitated glucose transporter member 1 (Homo sapiens); assay: Binding affinity to GLUT1 in human A549 cells assessed as cytotoxicity at 12.5 uM measured after 2 hrs by LDH release assay; format: cell-based
In short: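 A549 cells at 2×10^3/well, allowed to adhere overnight, then exposed to peptide over a concentration series for 2 h. LDH release measured with a kit, absorbance at 490 nm. 1% Triton X-100 taken as 100% release; n=3.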

HEK-293T [6] = assay: Cytotoxicity against HEK293T cells at 12.5 uM measured after 2 hrs by LDH release assay; format: cell-based; conditions: human
[7] = target: T1, Solute carrier family 2, facilitated glucose transporter member 1 (Homo sapiens); assay: Binding affinity to GLUT1 in human A549 cells assessed as cytotoxicity by measuring reduction in cell viability at 12.5 uM measured after 2 hrs in absence of GLUT1 inhibitor STF-31 by CCK8 assay; format: cell-based; in short: as §2

Compound	Activity (HEK-293T [1])	Activity [2]	Activity [3]	Activity [4]	IC50 (HEK-293T [1]; Homo sapiens, HEK-293T) [µM]	Activity [5]	Activity (HEK-293T [6])	Activity [7]
CC[C@H](C)[C@H](NC(=O)[C@H](Cc1ccccc1)NC(=O)[C@H](CCCNC(=N)N)NC(=O)[C@H](C)NC(=O)[C@@H](NC(=O)[C@H](CO)NC(=O)[C@H](CCCNC(=N)N)NC(=O)[C@H](CCSC)NC(=O)[C@H](C)NC(=O)[C@H](CCCNC(=N)N)NC(=O)[C@H](Cc1ccccc1)NC(=O)[C@H](Cc1c[nH]c2ccccc12)NC(=O)CNC(=O)[C@H](CCCNC(=N)N)NC(=O)CCCC(=O)NCCCO[C@@H]1O[C@H](CO)[C@@H](O)[C@H](O)[C@H]1NC(C)=O)[C@@H](C)CC)C(=O)N[C@@H](C)C(=O)N[C@@H](CCCNC(=N)N)C(=O)N[C@@H](CCC(=O)O)C(=O)N[C@@H](CCCNC(=N)N)C(=O)N[C@@H](CC(C)C)C(=O)N[C@@H](CCCNC(=N)N)C(=O)N[C@@H](CCC(=O)O)C(=O)N[C@@H](Cc1cnc[nH]1)C(=O)N[C@@H](CC(C)C)C(=O)O ({X4-Glutaryl}-RGWFRAMRSIARFIARERLREHL-OH)	Non-Toxic	inactive	inactive	–	–	–	–	–
CC[C@H](C)[C@H](NC(=O)[C@H](Cc1ccccc1)NC(=O)[C@H](CCCNC(=N)N)NC(=O)[C@H](C)NC(=O)[C@@H](NC(=O)[C@H](CO)NC(=O)[C@H](CCCNC(=N)N)NC(=O)[C@H](CCSC)NC(=O)[C@H](C)NC(=O)[C@H](CCCNC(=N)N)NC(=O)[C@H](Cc1ccccc1)NC(=O)[C@H](Cc1c[nH]c2ccccc12)NC(=O)CNC(=O)[C@H](CCCNC(=N)N)NC(=O)CCCC(=O)NCCCO[C@H]1O[C@H](CO)[C@@H](O)[C@H](O)[C@@H]1O)[C@@H](C)CC)C(=O)N[C@@H](C)C(=O)N[C@@H](CCCNC(=N)N)C(=O)N[C@@H](CCC(=O)O)C(=O)N[C@@H](CCCNC(=N)N)C(=O)N[C@@H](CC(C)C)C(=O)N[C@@H](CCCNC(=N)N)C(=O)N[C@@H](CCC(=O)O)C(=O)N[C@@H](Cc1cnc[nH]1)C(=O)N[C@@H](CC(C)C)C(=O)O ({X3-Glutaryl}-RGWFRAMRSIARFIARERLREHL-OH)	Non-Toxic	inactive	inactive	–	–	–	–	–
CC[C@H](C)[C@H](NC(=O)[C@H](Cc1ccccc1)NC(=O)[C@H](CCCNC(=N)N)NC(=O)[C@H](C)NC(=O)[C@@H](NC(=O)[C@H](CO)NC(=O)[C@H](CCCNC(=N)N)NC(=O)[C@H](CCSC)NC(=O)[C@H](C)NC(=O)[C@H](CCCNC(=N)N)NC(=O)[C@H](Cc1ccccc1)NC(=O)[C@H](Cc1c[nH]c2ccccc12)NC(=O)CNC(=O)[C@H](CCCNC(=N)N)NC(=O)CCCC(=O)NCCCO[C@@H]1O[C@H](CO)[C@H](O)[C@H](O)[C@H]1O)[C@@H](C)CC)C(=O)N[C@@H](C)C(=O)N[C@@H](CCCNC(=N)N)C(=O)N[C@@H](CCC(=O)O)C(=O)N[C@@H](CCCNC(=N)N)C(=O)N[C@@H](CC(C)C)C(=O)N[C@@H](CCCNC(=N)N)C(=O)N[C@@H](CCC(=O)O)C(=O)N[C@@H](Cc1cnc[nH]1)C(=O)N[C@@H](CC(C)C)C(=O)O ({X1-Glutaryl}-RGWFRAMRSIARFIARERLREHL-OH)	–	–	Active	Active	8.3	Active	Toxic	Active
CC[C@H](C)[C@H](NC(=O)[C@H](Cc1ccccc1)NC(=O)[C@H](CCCNC(=N)N)NC(=O)[C@H](C)NC(=O)[C@@H](NC(=O)[C@H](CO)NC(=O)[C@H](CCCNC(=N)N)NC(=O)[C@H](CCSC)NC(=O)[C@H](C)NC(=O)[C@H](CCCNC(=N)N)NC(=O)[C@H](Cc1ccccc1)NC(=O)[C@H](Cc1c[nH]c2ccccc12)NC(=O)CNC(=O)[C@H](CCCNC(=N)N)NC(=O)CCCC(=O)NCCCO[C@@H]1OC[C@H](O)[C@H](O)[C@H]1O)[C@@H](C)CC)C(=O)N[C@@H](C)C(=O)N[C@@H](CCCNC(=N)N)C(=O)N[C@@H](CCC(=O)O)C(=O)N[C@@H](CCCNC(=N)N)C(=O)N[C@@H](CC(C)C)C(=O)N[C@@H](CCCNC(=N)N)C(=O)N[C@@H](CCC(=O)O)C(=O)N[C@@H](Cc1cnc[nH]1)C(=O)N[C@@H](CC(C)C)C(=O)O ({X2-Glutaryl}-RGWFRAMRSIARFIARERLREHL-OH)	–	–	Active	Active	–	Active	Toxic	Active
